# Test results published in ChEMBL document CHEMBL4261642, “Design, synthesis, and ex vivo evaluation of a selective inhibitor for retinaldehyde dehydrogenase enzymes” (Bioorg Med Chem, 2018).
# Activity calls are given as the source filed them. No cut-off for these calls is given here.
# T1: Retinal dehydrogenase 2 (Gallus gallus) (UniProt O93344)
# T1 sequence (whole entry): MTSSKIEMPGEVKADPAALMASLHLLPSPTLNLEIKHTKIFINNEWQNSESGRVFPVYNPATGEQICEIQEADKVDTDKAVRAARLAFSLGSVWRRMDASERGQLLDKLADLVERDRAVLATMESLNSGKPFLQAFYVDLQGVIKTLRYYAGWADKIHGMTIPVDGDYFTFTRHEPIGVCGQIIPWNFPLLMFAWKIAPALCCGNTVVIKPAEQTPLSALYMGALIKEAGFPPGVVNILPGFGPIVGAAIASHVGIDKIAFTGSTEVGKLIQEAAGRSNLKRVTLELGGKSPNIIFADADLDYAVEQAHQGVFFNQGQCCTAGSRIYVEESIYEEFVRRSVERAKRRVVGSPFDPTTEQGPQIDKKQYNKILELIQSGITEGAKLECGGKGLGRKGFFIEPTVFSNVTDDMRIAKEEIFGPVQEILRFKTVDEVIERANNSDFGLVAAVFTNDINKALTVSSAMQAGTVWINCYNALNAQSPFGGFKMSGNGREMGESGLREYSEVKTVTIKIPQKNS
# T2: Retinal dehydrogenase 2 (Gallus gallus, UniProt O93344)
# T2 sequence (O93344 whole entry): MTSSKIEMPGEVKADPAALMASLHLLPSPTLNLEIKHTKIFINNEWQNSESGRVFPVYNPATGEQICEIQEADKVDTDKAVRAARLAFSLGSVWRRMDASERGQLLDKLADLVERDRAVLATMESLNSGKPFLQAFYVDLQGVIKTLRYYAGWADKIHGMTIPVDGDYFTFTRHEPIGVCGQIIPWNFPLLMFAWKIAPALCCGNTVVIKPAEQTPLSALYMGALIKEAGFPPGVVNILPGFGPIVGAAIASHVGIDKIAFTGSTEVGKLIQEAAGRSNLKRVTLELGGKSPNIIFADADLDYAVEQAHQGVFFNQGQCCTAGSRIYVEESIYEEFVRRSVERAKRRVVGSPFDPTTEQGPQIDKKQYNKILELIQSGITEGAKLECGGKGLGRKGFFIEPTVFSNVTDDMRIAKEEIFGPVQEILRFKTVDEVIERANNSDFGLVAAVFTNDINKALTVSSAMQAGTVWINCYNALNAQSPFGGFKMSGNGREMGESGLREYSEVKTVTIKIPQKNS
# T3: Aldehyde dehydrogenase, mitochondrial (Homo sapiens, UniProt P05091)
# T3 sequence (P05091 whole entry): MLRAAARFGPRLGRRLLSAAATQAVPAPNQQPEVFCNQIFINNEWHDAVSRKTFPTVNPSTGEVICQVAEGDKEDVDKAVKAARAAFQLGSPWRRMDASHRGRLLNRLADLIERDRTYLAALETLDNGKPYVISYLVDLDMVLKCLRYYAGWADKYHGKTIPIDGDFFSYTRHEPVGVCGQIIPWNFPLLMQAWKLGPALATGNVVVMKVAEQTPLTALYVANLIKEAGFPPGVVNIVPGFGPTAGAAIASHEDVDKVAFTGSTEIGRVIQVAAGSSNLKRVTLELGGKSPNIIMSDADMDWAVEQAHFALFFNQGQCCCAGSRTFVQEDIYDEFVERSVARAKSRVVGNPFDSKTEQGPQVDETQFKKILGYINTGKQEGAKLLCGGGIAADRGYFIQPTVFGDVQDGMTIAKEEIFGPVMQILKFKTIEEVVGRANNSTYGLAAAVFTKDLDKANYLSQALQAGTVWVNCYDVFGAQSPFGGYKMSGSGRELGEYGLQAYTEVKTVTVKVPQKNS
# Experiments:
# [1] = target: T1, Retinal dehydrogenase 2 (Gallus gallus); assay: Inhibition of RALDH2 in living intact choroid isolated from 4 day recovering chick eyes assessed as inhibition of ATRA synthesis at 1 uM after 24 hrs in presence of […]
# Retinal dehydrogenase 2 = target: T2, Retinal dehydrogenase 2; assay: Inhibition of RALDH2 in living intact choroid isolated from 4 day recovering chick eyes assessed as inhibition of ATRA synthesis after 24 hrs in presence of […]
# [2] = target: T1, Retinal dehydrogenase 2 (Gallus gallus); assay: Inhibition of RALDH2 in living intact choroid isolated from 4 day recovering chick eyes assessed as inhibition of ATRA synthesis at 0.1 uM after 24 hrs in presence of […]
# [3] = target: T1, Retinal dehydrogenase 2 (Gallus gallus); assay: Inhibition of RALDH2 in living intact choroid isolated from 4 day recovering chick eyes assessed as inhibition of ATRA synthesis at 10 uM after 24 hrs in presence of […]
# [4] = target: T1, Retinal dehydrogenase 2 (Gallus gallus); assay: Inhibition of RALDH2 in living intact choroid isolated from normal chick eyes assessed as inhibition of ATRA synthesis after 24 hrs in presence of retinaldehyde and NAD+
# [5] = target: T3, Aldehyde dehydrogenase, mitochondrial; assay: Inhibition of N-terminal His6-tagged recombinant human mitochondrial ALDH2 using propionaldehyde as substrate preincubated for 20 mins to 1 hr followed by substrate addition and measured for 5 mins in presence of NADH by spectrophotometric assay; conditions: read-out: IC50
# [6] = compound: CC1=C(/C=C/C(C)=C/C=C/C(C)=C/C(=O)C(Cl)Cl)C(C)(C)CCC1; assay: Inhibition of N-terminal His6-tagged recombinant chick RALDH2 expressed in Escherichia coli BL21(DE3) cells at 150 nM using RAL as substrate assessed as Vmax at enzyme concentrations of 183 to 365 nM measured after 30 mins in presence of NADH by fluorescence assay; conditions: Gallus gallus
# Method in brief: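 Chick RALDH2 at 46–365 nM pre-incubated 20 min with a fixed 150 nM inhibitor. NADH synthesis then started with 250 μM retinaldehyde and 4 mM NAD+, 30 min at 37°C, read fluorimetrically. Vmax plotted against enzyme concentration.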
# [7] = compound: CC1=C(/C=C/C(C)=C/C=C/C(C)=C/C(=O)C(Cl)Cl)C(C)(C)CCC1; assay: (§1) Inhibition of N-terminal His6-tagged recombinant chick RALDH2 expressed in Escherichia coli BL21(DE3) cells at 50 nM using RAL as substrate assessed as Km preincubated for 20 mins followed by substrate addition and measured after 30 mins in presence of NADH by fluorescence assay (reference value: 82.12 +/- 28.41 microM); conditions: Gallus gallus
# [8] = compound: CC1=C(/C=C/C(C)=C/C=C/C(C)=C/C(=O)C(Cl)Cl)C(C)(C)CCC1; assay: as §1, with “100” for “50”; conditions: Gallus gallus
# [9] = compound: CC1=C(/C=C/C(C)=C/C=C/C(C)=C/C(=O)C(Cl)Cl)C(C)(C)CCC1; assay: as §1, with “150” for “50”; conditions: Gallus gallus
# [10] = compound: CC1=C(/C=C/C(C)=C/C=C/C(C)=C/C(=O)C(Cl)Cl)C(C)(C)CCC1; assay: as §1, with “200” for “50”; conditions: Gallus gallus
# [11] = compound: CC1=C(/C=C/C(C)=C/C=C/C(C)=C/C(=O)C(Cl)Cl)C(C)(C)CCC1; assay: as §1, with “250” for “50”; conditions: Gallus gallus
# [12] = compound: CC1=C(/C=C/C(C)=C/C=C/C(C)=C/C(=O)C(Cl)Cl)C(C)(C)CCC1; assay: as §1, with “Vmax” for “Km”, “1665” for “82.12”, “239.28 pmol/microM/min)” for “28.41 microM)”; conditions: Gallus gallus
# [13] = compound: CC1=C(/C=C/C(C)=C/C=C/C(C)=C/C(=O)C(Cl)Cl)C(C)(C)CCC1; assay: as §1, with “100” for “50”, “Vmax” for “Km”, “1665” for “82.12”, “239.28 pmol/microM/min)” for “28.41 microM)”; conditions: Gallus gallus
# [14] = compound: CC1=C(/C=C/C(C)=C/C=C/C(C)=C/C(=O)C(Cl)Cl)C(C)(C)CCC1; assay: as §1, with “150” for “50”, “Vmax” for “Km”, “1665” for “82.12”, “239.28 pmol/microM/min)” for “28.41 microM)”; conditions: Gallus gallus
# [15] = compound: CC1=C(/C=C/C(C)=C/C=C/C(C)=C/C(=O)C(Cl)Cl)C(C)(C)CCC1; assay: as §1, with “200” for “50”, “Vmax” for “Km”, “1665” for “82.12”, “239.28 pmol/microM/min)” for “28.41 microM)”; conditions: Gallus gallus
# [16] = compound: CC1=C(/C=C/C(C)=C/C=C/C(C)=C/C(=O)C(Cl)Cl)C(C)(C)CCC1; assay: as §1, with “250” for “50”, “Vmax” for “Km”, “1665” for “82.12”, “239.28 pmol/microM/min)” for “28.41 microM)”; conditions: Gallus gallus
# [17] = compound: CC1=C(/C=C/C(C)=C/C=C/C(C)=C/C(=O)C(Cl)Cl)C(C)(C)CCC1; assay: as §1, with “RALDH1” for “RALDH2”, “100” for “50”, “67.09” for “82.12”, “25.06” for “28.41”; conditions: Gallus gallus
# [18] = compound: CC1=C(/C=C/C(C)=C/C=C/C(C)=C/C(=O)C(Cl)Cl)C(C)(C)CCC1; assay: as §1, with “RALDH1” for “RALDH2”, “500” for “50”, “67.09” for “82.12”, “25.06” for “28.41”; conditions: Gallus gallus
# [19] = compound: CC1=C(/C=C/C(C)=C/C=C/C(C)=C/C(=O)C(Cl)Cl)C(C)(C)CCC1; assay: as §1, with “RALDH1” for “RALDH2”, “1000” for “50”, “67.09” for “82.12”, “25.06” for “28.41”; conditions: Gallus gallus
# [20] = compound: CC1=C(/C=C/C(C)=C/C=C/C(C)=C/C(=O)C(Cl)Cl)C(C)(C)CCC1; assay: as §1, with “RALDH1” for “RALDH2”, “100” for “50”, “Vmax” for “Km”, “54.77” for “82.12”, “7.58 pmol/microM/min)” for “28.41 microM)”; conditions: Gallus gallus
# [21] = compound: CC1=C(/C=C/C(C)=C/C=C/C(C)=C/C(=O)C(Cl)Cl)C(C)(C)CCC1; assay: as §1, with “RALDH1” for “RALDH2”, “500” for “50”, “Vmax” for “Km”, “54.77” for “82.12”, “7.58 pmol/microM/min)” for “28.41 microM)”; conditions: Gallus gallus
# [22] = compound: CC1=C(/C=C/C(C)=C/C=C/C(C)=C/C(=O)C(Cl)Cl)C(C)(C)CCC1; assay: as §1, with “RALDH1” for “RALDH2”, “1000” for “50”, “Vmax” for “Km”, “54.77” for “82.12”, “7.58 pmol/microM/min)” for “28.41 microM)”; conditions: Gallus gallus
molecule,measurement,setting,value
O=C(NCCCCCCCCNC(=O)C(Cl)Cl)C(Cl)Cl,inhibition,[1],51%
same,EC50,Retinal dehydrogenase 2,44.5 nM
same,inhibition,[2],40%
same,inhibition,[3],76%
same,inhibition,[4],inactive
same,IC50,[5],229 nM
"Retinal dehydrogenase 2 (Gallus gallus), O93344 (protein) MTSSKIEMPGEVKADPAALMASLHLLPSPTLNLEIKHTKIFINNEWQNSESGRVFPVYNPATGEQICEIQEADKVDTDKAVRAARLAFSLGSVWRRMDASERGQLLDKLADLVERDRAVLATMESLNSGKPFLQAFYVDLQGVIKTLRYYAGWADKIHGMTIPVDGDYFTFTRHEPIGVCGQIIPWNFPLLMFAWKIAPALCCGNTVVIKPAEQTPLSALYMGALIKEAGFPPGVVNILPGFGPIVGAAIASHVGIDKIAFTGSTEVGKLIQEAAGRSNLKRVTLELGGKSPNIIFADADLDYAVEQAHQGVFFNQGQCCTAGSRIYVEESIYEEFVRRSVERAKRRVVGSPFDPTTEQGPQIDKKQYNKILELIQSGITEGAKLECGGKGLGRKGFFIEPTVFSNVTDDMRIAKEEIFGPVQEILRFKTVDEVIERANNSDFGLVAAVFTNDINKALTVSSAMQAGTVWINCYNALNAQSPFGGFKMSGNGREMGESGLREYSEVKTVTIKIPQKNS",Vmax,[6],0.5 to 3.01 µM/min
same,Km,[7],80.7 µM
same,Km,[8],47.2 µM
same,Km,[9],22.7 µM
same,Km,[10],18.3 µM
same,Km,[11],14.9 µM
same,Vmax,[12],1560 pmol/µM/min
same,Vmax,[13],1150 pmol/µM/min
same,Vmax,[14],867 pmol/µM/min
same,Vmax,[15],666 pmol/µM/min
same,Vmax,[16],503 pmol/µM/min
"Aldehyde dehydrogenase 1A1 (Gallus gallus), P27463 (protein) MKKQGSPSNPAPVLPALPEPLKDLKIKYTKIFINNEWHDSVSGKKFEVFNPANEEKICEVAEGDKADIDKAVKAARKAFELGSPWRTMDASERGRLLNKLADLVERDRLTLATMEAIDGGKLFSTAYLMDLGACIKTIRYCAGWADKIHGRTVPMDGNFFTFTRHEPVGVCGQIIPWNFPLVMFIWKIAPALCCGNTVVVKPAEQTPLSALYMGSLIKEAGFPPGVVNIVPGFGPTAGAAISHHMDIDKVSFTGSTEVGKLIKEAAGKTNLKRVTLELGGKSPNIIFADADLDEAAEFAHIGLFYHQGQCCIAGSRIFVEEPIYDEFVRRSIERAKKYTLGDPLLPGVQQGPQIDKEQFQKILDLIESGKKEGAKLECGGGPWGNKGYFIQPTVFSNVTDDMRIAKEEIFGPVQQIMKFKTIDEVIKRANNTTYGLAAAVFTKDIDKALTFASALQAGTVWVNCYSAFSAQCPFGGFKMSGNGRELGEYGLQEYTEVKTVTIKIPQKNS",Km,[17],62.2 µM
same,Km,[18],32.9 µM
same,Km,[19],22.8 µM
same,Vmax,[20],50.1 pmol/µM/min
same,Vmax,[21],33.8 pmol/µM/min
same,Vmax,[22],25.7 pmol/µM/min
